Series [1] can be described thus: Metabolic stability in rat liver microsomes assessed as compound remaining at 0.5 uM measured after 10 mins. Format: ADME, Microsome. The conditions noted are these: read-out: Stability. In a few lines: (§1)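 Test compound at 0.5 µM incubated 10 min with mouse, rat or human liver microsomes. Read-out is percent of parent compound remaining.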
(Liver microsomes are vesicles of endoplasmic reticulum, rich in cytochrome P450 enzymes.)

In another series the target is Beta-secretase 1 (Homo sapiens, UniProt P56817). Description: Inhibition of BACE1 in human H4 cells expressing swedish mutant APP751 assessed as reduction in amyloid beta level measured after 19 hrs. Format: cell-based.
Series [2] can be described thus: Metabolic stability in mouse liver microsomes assessed as compound remaining at 0.5 uM measured after 10 mins. Format: ADME, Microsome. The conditions noted are these: read-out: Stability. In a few lines:
as §1

Series [3] can be described thus: Metabolic stability in human liver microsomes assessed as compound remaining at 0.5 uM measured after 10 mins. The format is ADME, Microsome. The conditions noted are these: read-out: Stability. In a few lines: as §1
Series [4] is described as follows: Ratio of drug level in brain to plasma of mouse at 30 mg/kg, po measured at 3 hrs post dose. The format is ADME, organism-based. The conditions noted are these: read-out: BPR. In a few lines: (§2)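 Young mice given a single oral dose of 30 mg/kg. Total brain and plasma drug levels were measured 3 h post-dose and the brain/plasma ratio derived.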
Series [5] in a line: Drug uptake in mouse brain at 30 mg/kg, po measured after 3 hrs. The format is ADME, organism-based. The conditions noted are these: read-out: Drug uptake. In outline:
as §2

Series [6] can be described thus: Plasma concentration in mouse at 30 mg/kg, po measured after 3 hrs. Format: ADME, organism-based. In outline: as §2
The next series relates to Mus musculus. Nature of the series: In vivo inhibition of BACE1 in mouse assessed as reduction in brain amyloid beta level at 30 mg/kg, po measured after 3 hrs by ELISA relative to control. Format: functional. In a few lines:
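Young mice dosed orally at 30 mg/kg. Brain Aβ was measured 3 h post-dose and expressed as percent reduction.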

In series [7] the test system is Rattus norvegicus. Description: In vivo inhibition of BACE1 in po dosed rat assessed as reduction in brain amyloid beta40 level measured after 5 hrs by ELISA relative to control. In general terms: An ELISA detects its analyte on a solid surface through an enzyme-linked reagent.
The test system of series [8] is Rattus norvegicus. Nature of the series: In vivo inhibition of BACE1 in po dosed rat assessed as reduction in brain amyloid beta42 level measured after 5 hrs by ELISA relative to control.
Series [9] has as its system Rattus norvegicus. Description: In vivo inhibition of BACE1 in po dosed rat assessed as reduction in total amyloid beta level in brain measured after 5 hrs by ELISA relative to control.

Sequence of Beta-secretase 1 (P56817 whole entry): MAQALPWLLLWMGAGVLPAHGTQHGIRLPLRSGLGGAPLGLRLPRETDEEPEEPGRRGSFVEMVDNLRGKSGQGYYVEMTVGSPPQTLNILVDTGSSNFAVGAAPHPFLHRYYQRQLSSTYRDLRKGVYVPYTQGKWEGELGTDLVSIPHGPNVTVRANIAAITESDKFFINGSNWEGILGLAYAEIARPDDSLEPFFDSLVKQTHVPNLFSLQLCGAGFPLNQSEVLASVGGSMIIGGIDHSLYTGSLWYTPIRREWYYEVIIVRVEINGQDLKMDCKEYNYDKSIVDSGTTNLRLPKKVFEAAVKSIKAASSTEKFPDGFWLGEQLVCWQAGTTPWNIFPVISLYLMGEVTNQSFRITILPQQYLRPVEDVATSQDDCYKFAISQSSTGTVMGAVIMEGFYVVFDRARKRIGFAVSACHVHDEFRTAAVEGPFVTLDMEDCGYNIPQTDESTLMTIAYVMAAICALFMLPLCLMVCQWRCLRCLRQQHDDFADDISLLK

For orientation: IC50 means the midpoint of a concentration-inhibition curve. `Cc1noc(-c2ccccc2)c1[C@@H]1C[C@@](C)(c2ccc(F)cc2F)N=C(N)S1`: the remaining at 10 min, 0.5 µM in series [1] is 20%; in series [2], 6%; in series [3], 39%. In addition, on Beta-secretase 1, the IC50 was 230 nM.
The matching figures for `Cc1onc(-c2ccccc2)c1[C@@H]1C[C@@](C)(c2ccc(F)cc2F)N=C(N)S1`: 13%, 12%, 38% and 160 nM.
`Cc1noc(-c2ccc(F)cc2)c1[C@@H]1C[C@@](C)(c2ccc(F)cc2F)N=C(N)S1`: the remaining at 10 min, 0.5 µM in series [1] stood at 88%; in series [2] it was 53%; in series [3], 45%. For the same compound, the IC50 on Beta-secretase 1 was found to be 410 nM.
The corresponding values for `Cc1noc(C(F)F)c1[C@@H]1C[C@@](C)(c2ccc(F)cc2F)N=C(N)S1` are 67%, 59%, 35% and 420 nM.
As for `Cc1noc(C)c1[C@@H]1C[C@@](C)(c2cc(-c3cncnc3)c(F)cc2F)N=C(N)S1`, the Kp at 3 h in series [4] was determined as 0.08. The concentration at 3 h in series [5] turned out to be 0.58 µM; in series [6], 7.4 µM.
In the case of `Cc1onc(-c2ccc(F)cc2)c1[C@@H]1C[C@@](C)(c2ccc(F)cc2F)N=C(N)S1`, the remaining at 10 min, 0.5 µM turned out to be 35% in series [1], 23% in series [2] and 24% in series [3]. Moreover, at Beta-secretase 1, the IC50 worked out at 320 nM.
Take `CCc1noc(C)c1[C@@H]1C[C@@](C)(c2ccc(F)cc2F)N=C(N)S1`: the remaining at 10 min, 0.5 µM in series [1] turned out to be 59%; in series [2] it was 41%; in [3] it was 21%. For the same compound, the IC50 at Beta-secretase 1 amounted to 250 nM.
As usually defined, the inhibition in vivo is the share of the control response that was lost under treatment. As to `Cc1noc(C)c1[C@@H]1C[C@@](C)(c2ccc(F)cc2F)N=C(N)S1`, the Kp at 3 h in [4] is 0.75. Besides, the remaining at 10 min, 0.5 µM in series [1] is 78%; in [2], 72%; in series [3], 24%. Moreover, at Beta-secretase 1, the IC50 stood at 150 nM. The concentration at 3 h in [5] is 3.6 µM; in series [6], 4.8 µM. Also, the inhibition in vivo at 30 mg/kg with Mus musculus turned out to be 62%. For the same compound, the inhibition result in the series with Rattus norvegicus [7], with Rattus norvegicus [8] and in the series on Rattus norvegicus [9] was “Dose-dependent effect” each time.

Source of the values: ChEMBL document CHEMBL4428078, “Discovery of S3-Truncated, C-6 Heteroaryl Substituted Aminothiazine β-Site APP Cleaving Enzyme-1 (BACE1) Inhibitors” (J Med Chem, 2016).
